What was measured:
A549 [1] = assay: Growth inhibition of human A549 cells at 100 uM after 72 hrs by WST1 assay; type: functional; conditions: A549, 72 h, read-out: GI
Summary of the method: (§1)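 The highest concentration, 100 μM, comes from a nine-point series (100 μM to 5 nM) of DMSO-dissolved compound. Cells were seeded the day before at 0.5–1.7 × 10^3 cells/well in RPMI + 10% FBS, with 4 replicates per dilution. Exposure was 72 h at 37°C, 5% CO2, against a DMSO vehicle control. WST-1 was added for 4 h and absorbance read at 450–690 nm. Growth inhibition by ≤75% was scored as not effective.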

[2] = Growth inhibition of human H460 cells at 100 uM after 72 hrs by WST1 assay; type: functional; conditions: NCI-H460, 72 h, read-out: GI; summary of the method: as §1
OVCAR-3 [3] = assay: Growth inhibition of human OVCAR3 cells at 100 uM after 72 hrs by WST1 assay; type: functional; conditions: OVCAR-3, 72 h, read-out: GI; summary of the method: as §1
PC-3 [4] = assay: Growth inhibition of human PC3 cells at 100 uM after 72 hrs by WST1 assay; type: functional; conditions: PC-3, 72 h, read-out: GI; summary of the method: as §1
MDA-MB-231 [5] = assay: Growth inhibition of human MDA-MB-231 cells at 100 uM after 72 hrs by WST1 assay; type: functional; conditions: MDA-MB-231, 72 h, read-out: GI; summary of the method: as §1
MCF7 [6] = assay: Growth inhibition of human MCF7 cells at 100 uM after 72 hrs by WST1 assay; type: functional; conditions: MCF7, 72 h, read-out: GI; summary of the method: as §1
OVCAR-3 [7] = assay: Cytotoxicity against human OVCAR3 cells after 72 hrs by WST1 assay; type: functional, cell-based; conditions: OVCAR-3, 72 h
Summary of the method: (§2)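 Cells were seeded the day before dosing at 0.5–1.7 × 10^3 cells/well in RPMI + 10% FBS. Compounds were dissolved in DMSO (stocks 100–200 mM) and tested at nine concentrations from 100 μM to 5 nM, in 4 replicates per dilution, with experiments repeated 1x or 2x. Exposure was 72 h at 37°C, 5% CO2, against a DMSO vehicle control. WST-1 was then added for 4 h and absorbance read at 450–690 nm.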

MCF7 [8] = assay: Cytotoxicity against human MCF7 cells after 72 hrs by WST1 assay; type: functional, cell-based; conditions: MCF7, 72 h; summary of the method: as §2
MDA-MB-231 [9] = assay: Cytotoxicity against human MDA-MB-231 cells after 72 hrs by WST1 assay; type: functional, cell-based; conditions: MDA-MB-231, 72 h; summary of the method: as §2
PC-3 [10] = assay: Cytotoxicity against human PC3 cells after 72 hrs by WST1 assay; type: functional, cell-based; conditions: PC-3, 72 h; summary of the method: as §2
A549 [11] = assay: Cytotoxicity against human A549 cells after 72 hrs by WST1 assay; type: functional, cell-based; conditions: A549, 72 h; summary of the method: as §2
[12] = Cytotoxicity against human H460 cells after 72 hrs by WST1 assay; type: functional, cell-based; conditions: NCI-H460, 72 h; summary of the method: as §2

| SMILES | inhibition of growth at 100 µM (A549 [1]) | inhibition of growth at 100 µM [2] | inhibition of growth at 100 µM (OVCAR-3 [3]) | inhibition of growth at 100 µM (PC-3 [4]) | inhibition of growth at 100 µM (MDA-MB-231 [5]) | inhibition of growth at 100 µM (MCF7 [6]) | IC50 (OVCAR-3 [7]) | IC50 (MCF7 [8]) | IC50 (MDA-MB-231 [9]) | IC50 (PC-3 [10]) | IC50 (A549 [11]) | IC50 [12] |
| --- | --- | --- | --- | --- | --- | --- | --- | --- | --- | --- | --- | --- |
| COc1ccc(Cn2cnc3c4nc(=O)n(-c5ccc(OC)cc5)c-4ncnc32)cc1 | ≤ 75% | ≤ 75% | ≤ 75% | ≤ 75% | ≤ 75% | ≤ 75% |  |  |  |  |  |  |
| COc1ccc(Cn2cnc3c4nc(=O)n(-c5ccccc5)c-4ncnc32)cc1 | ≤ 75% | ≤ 75% | ≤ 75% | ≤ 75% | ≤ 75% | ≤ 75% |  |  |  |  |  |  |
| COc1ccc(Cn2cnc3c4nc(=O)n(Cc5ccc(N(C)C)cc5)c-4ncnc32)cc1 |  |  |  |  |  |  | 9.43 µM | 15.1 µM | 8.82 µM | 202 µM | 8.81 µM | 8.44 µM |
| COc1ccc(Cn2c3nc(CCCC(=O)O)nc4c(ncn4Cc4ccc(OC)cc4)c-3nc2=O)cc1 | ≤ 75% | ≤ 75% | ≤ 75% | ≤ 75% | ≤ 75% | ≤ 75% |  |  |  |  |  |  |
| COc1ccc(Cn2c3nc(CCC(=O)O)nc4c(ncn4Cc4ccc(OC)cc4)c-3nc2=O)cc1 | ≤ 75% | ≤ 75% | ≤ 75% | ≤ 75% | ≤ 75% | ≤ 75% |  |  |  |  |  |  |
| COc1ccc(Cn2c3ncnc4c(ncn4Cc4ccccc4)c-3nc2=O)cc1 | ≤ 75% | ≤ 75% | ≤ 75% | ≤ 75% | ≤ 75% | ≤ 75% |  |  |  |  |  |  |
| COc1ccc(Cn2cnc3c4nc(=O)n(Cc5ccc(Br)cc5)c-4ncnc32)cc1 |  |  |  |  |  |  | 1.62 µM | 1.02 µM | 1.16 µM | 0.98 µM | 0.63 µM | 0.57 µM |
| COc1ccc(Cn2c3nc(-c4ccc(C)cc4)nc4c(ncn4Cc4ccc(OC)cc4)c-3nc2=O)cc1 | ≤ 75% | ≤ 75% | ≤ 75% | ≤ 75% | ≤ 75% | ≤ 75% |  |  |  |  |  |  |
| COc1ccc(Cn2cnc3c4nc(=O)n(Cc5ccccc5OC)c-4ncnc32)cc1 | ≤ 75% | ≤ 75% | ≤ 75% | ≤ 75% | ≤ 75% | ≤ 75% |  |  |  |  |  |  |
| COc1ccc(Cn2c3nc(C)nc4c(ncn4Cc4ccc(OC)cc4)c-3nc2=O)cc1 | ≤ 75% | ≤ 75% | ≤ 75% | ≤ 75% | ≤ 75% | ≤ 75% |  |  |  |  |  |  |
| COCCOc1ccc(Cn2c3ncnc4c(ncn4Cc4ccc(OC)cc4)c-3nc2=O)cc1 |  |  |  |  |  |  | 5.45 µM | 14.8 µM | 5.61 µM | 6.7 µM | 4.89 µM | 5.14 µM |
| COc1ccc(Cn2cnc3c4nc(=O)n(Cc5ccc(Cl)cc5)c-4ncnc32)cc1 |  |  |  |  |  |  | 0.88 µM | 2.38 µM | 0.97 µM | 0.92 µM | 0.78 µM | 0.85 µM |
| COc1ccc(Cn2cnc3c4nc(=O)n(Cc5cccc(OC)c5)c-4ncnc32)cc1 |  |  |  |  |  |  | 2.5 µM |  |  | 5.15 µM |  | 1.55 µM |
| CCc1nc2n(Cc3ccc(OC)cc3)c(=O)nc-2c2ncn(Cc3ccc(OC)cc3)c2n1 | ≤ 75% | ≤ 75% | ≤ 75% | ≤ 75% | ≤ 75% | ≤ 75% |  |  |  |  |  |  |
| COc1ccc(Cn2cnc3c4nc(=O)n(Cc5cccc(Cl)c5)c-4ncnc32)cc1 |  |  |  |  |  |  | 1.07 µM | 2.49 µM | 1.15 µM | 0.97 µM | 0.89 µM | 1 µM |
| COc1ccc(Cn2cnc3c4nc(=O)n(CCN5CCOCC5)c-4ncnc32)cc1 | ≤ 75% | ≤ 75% | ≤ 75% | ≤ 75% | ≤ 75% | ≤ 75% |  |  |  |  |  |  |
| CCn1cnc2c3nc(=O)n(Cc4ccc(OC)cc4)c-3ncnc21 | ≤ 75% | ≤ 75% | ≤ 75% | ≤ 75% | ≤ 75% | ≤ 75% |  |  |  |  |  |  |

| SMILES | inhibition of growth at 100 µM (A549 [1]) | inhibition of growth at 100 µM [2] | inhibition of growth at 100 µM (OVCAR-3 [3]) | inhibition of growth at 100 µM (PC-3 [4]) | inhibition of growth at 100 µM (MDA-MB-231 [5]) | inhibition of growth at 100 µM (MCF7 [6]) | IC50 (OVCAR-3 [7]) | IC50 (MCF7 [8]) | IC50 (MDA-MB-231 [9]) | IC50 (PC-3 [10]) | IC50 (A549 [11]) | IC50 [12] |
| --- | --- | --- | --- | --- | --- | --- | --- | --- | --- | --- | --- | --- |
| COc1ccc(Cn2c3ncnc4c(ncn4Cc4ccc(OC)cc4)c-3nc2=O)cc1 |  |  |  |  |  |  |  | 7.59 µM |  | 4.9 µM | 2.56 µM | 2.87 µM |
| COc1ccc(Cn2cnc3c4nc(=O)n(CCCl)c-4ncnc32)cc1 |  |  | ≤ 75% |  | ≤ 75% | ≤ 75% |  |  |  | 9.33 µM | 8.63 µM | 7.9 µM |
| COc1ccc(Cn2c3ncnc4c(ncn4Cc4ccc(F)cc4)c-3nc2=O)cc1 |  |  | ≤ 75% |  |  |  |  | 5.87 µM | 5.33 µM | 7.67 µM | 4.4 µM | 5.06 µM |
| COc1ccc(Cn2cnc3c4nc(=O)n(Cc5ccc(O)cc5)c-4ncnc32)cc1 |  |  |  |  |  |  | 4.36 µM | 6.58 µM | 3.15 µM | 5.12 µM | 4.21 µM | 4.68 µM |
| COc1ccc(Cn2cnc3c4nc(=O)n(Cc5ccc(OCCO)cc5)c-4ncnc32)cc1 |  |  |  |  |  |  | 13.2 µM | 27.2 µM | 10.6 µM | 19.7 µM | 12.3 µM | 10.9 µM |
| COc1ccc(Cn2c3nc(-c4ccccc4)nc4c(ncn4Cc4ccc(OC)cc4)c-3nc2=O)cc1 | ≤ 75% | ≤ 75% | ≤ 75% | ≤ 75% | ≤ 75% | ≤ 75% |  |  |  |  |  |  |
| CCOC(=O)Cn1c2ncnc3c(ncn3Cc3ccc(OC)cc3)c-2nc1=O |  |  | ≤ 75% | ≤ 75% |  | ≤ 75% |  |  | 37 µM |  | 33.5 µM | 34.5 µM |
| CCn1c2ncnc3c(ncn3Cc3ccc(OC)cc3)c-2nc1=O | ≤ 75% | ≤ 75% | ≤ 75% | ≤ 75% | ≤ 75% | ≤ 75% |  |  |  |  |  |  |
| COc1ccc(CCn2c3ncnc4c(ncn4Cc4ccc(OC)cc4)c-3nc2=O)cc1 | ≤ 75% | ≤ 75% | ≤ 75% | ≤ 75% | ≤ 75% | ≤ 75% |  |  |  |  |  |  |
| COc1ccc(Cn2cnc3c4nc(=O)n(Cc5cccc(F)c5)c-4ncnc32)cc1 |  |  |  |  |  |  | 3.18 µM | 1.64 µM | 2.7 µM | 1.83 µM | 1.2 µM | 1.24 µM |
| COc1ccc(Cn2cnc3c4nc(=O)n(Cc5cccc(C(F)(F)F)c5)c-4ncnc32)cc1 |  |  |  |  |  |  | 3.68 µM | 4.31 µM | 4.61 µM | 8.3 µM | 3.19 µM | 3.1 µM |
| COc1ccc(Cn2cnc3c4nc(=O)n(CCN5CCCCC5)c-4ncnc32)cc1 | ≤ 75% | ≤ 75% | ≤ 75% | ≤ 75% | ≤ 75% | ≤ 75% |  |  |  |  |  |  |
| COc1ccc(Cn2cnc3c4nc(=O)n(Cc5cccc(Br)c5)c-4ncnc32)cc1 |  |  |  |  |  |  | 1.54 µM | 1.85 µM | 1.53 µM | 2.57 µM | 1.37 µM | 1.17 µM |
| COc1ccc(Cn2cnc3c4nc(=O)n(Cc5ccc(F)cc5)c-4ncnc32)cc1 |  |  |  |  |  |  |  | 4.05 µM |  |  | 1.65 µM |  |
| COc1ccc(Cn2cnc3c4nc(=O)n(Cc5ccc(F)c(F)c5)c-4ncnc32)cc1 |  |  |  |  |  |  | 2.27 µM | 1.75 µM | 1.7 µM | 1.59 µM | 0.99 µM | 0.74 µM |
| COc1ccc(Cn2cnc3c4nc(=O)n(Cc5cccnc5)c-4ncnc32)cc1 |  |  |  |  |  |  | 9.89 µM | 19.8 µM | 8.68 µM | 26.9 µM | 8.05 µM | 8.3 µM |
